In publication PMC11544174 (Acta Pharmaceutica Sinica. B, 2024) one finds IC50 and CC50 data, which are given here for 1 molecule.

Data set [1] relates to respiratory syncytial virus (RSV). Put plainly: cytopathic effect. As to conditions: human respiratory syncytial virus, HEp-2, read-out: IC50 ± SD (50% inhibition concentration), anti-RSV activity. It is filed as cell-based, strain A2. The method in brief:
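Host cells were HEp-2 in DMEM with 10% FBS. RSV A2 stock was propagated in HEp-2 and titred by plaque assay. Test compounds were held as 50 mmol/L DMSO stocks at −20 °C and diluted into medium to final concentrations. Ribavirin served as positive control.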
(In general: Damage to the host cells serves as the signal in cytopathic effect assays.)

The nature of a further data set: cytotoxicity. It counts as cell-based. The conditions noted are these: human, HEp-2 cells. In outline: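 HEp-2 cells were grown in DMEM with 10% FBS. Test compounds were held as 50 mmol/L DMSO stocks at −20 °C and diluted into culture medium to final concentrations. Ribavirin served as positive control.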

For `NC(=O)c1ncn([C@@H]2O[C@H](CO)[C@@H](O)[C@H]2O)n1` [Ribavirin], the IC50 in data set [1] is 15 ± 1 µM. Also, the cytotoxic concentration (CC50) (as a rule, the concentration giving 50% cytotoxicity) in “cytotoxicity” is over 50 µM.
